Data set [1] concerns Saccharomyces cerevisiae. Kind of data set: Mutagenic activity in Saccharomyces cerevisiae after 3 hrs. The class given is ADME, organism-based. The following applies: in vivo. A digest of the protocol:
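Tested in a Saccharomyces cerevisiae strain engineered with three phenotypic readouts, with 3 hour incubation against DMSO vehicle.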

Data set [2] relates to HuT78. Kind of data set: Cytotoxicity against human HUT78 cells assessed as LDH release at 10 mM after 48 hrs. On the technique in general: LDH leaks from cells whose membrane has failed.
Data set [3] relates to HuT78. Description: Cytotoxicity against human HUT78 cells assessed as LDH release at 100 nM after 48 hrs.
The subject of data set [4] is HuT78. Description: Induction of apoptosis in human HUT78 cells assessed as caspase 3/7 activation after 24 hrs by luminometry. The class given is functional, cell-based. A digest of the protocol:
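Hut78 CTCL cells were plated and dosed immediately with ethanol vehicle, test agent, water, or sodium butyrate (positive control), then incubated 24 hours. Caspase-Glo lysis/substrate mix was added, and cleavage of the substrate by caspase 3/7 was read as luminescence. Ethanol-treated cells served as the comparison.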

Calls of active or inactive are those of the source. The rule behind the calls is not given here.

On to `Cc1cc2c(cc1C(=O)c1ccc(C(=O)O)cc1)C(C)(C)CCC2(C)C`, for which the Activity entry in data set [1] was “Non-toxic”.

With `C=C(c1ccc(C(=O)O)cc1)c1cc2c(cc1C)C(C)(C)CCC2(C)C` [BEXAROTENE], the Activity result in data set [1] was “Non-toxic”.

With `Cc1cc2c(cc1C(=O)c1cc(C(=O)O)cc(C(=O)O)c1)C(C)(C)CCC2(C)C`, the Activity result in data set [1] was “Non-toxic”.

Consider `Cc1cc2c(cc1C(=O)c1ccc(C(=O)O)c(F)c1)C(C)(C)CCC2(C)C`, for which the Activity entry in data set [1] is recorded as “Non-toxic”.

Turning to `NC(=O)NO` [HYDROXYUREA], the Activity in data set [2] is listed as 97%.

Consider `Cc1cc2c(cc1C(=O)c1ccc(C(=O)O)cc1F)C(C)(C)CCC2(C)C`, for which the result in data set [3] was Active. In addition, in data set [4], the outcome was inactive. Besides, the Activity entry in data set [1] is recorded as “Non-toxic”.

As for `C=C(c1cc(C(=O)O)cc(C(=O)O)c1)c1cc2c(cc1C)C(C)(C)CCC2(C)C`, the Activity entry in data set [1] is on record as “Non-toxic”.

In the case of `Cc1cc2c(cc1C(=O)c1ccc(C(=O)O)c([N+](=O)[O-])c1)C(C)(C)CCC2(C)C`, the Activity entry in data set [1] is on record as “Non-toxic”.

For `Cc1cc2c(cc1C(=O)c1cccc(C(=O)O)c1)C(C)(C)CCC2(C)C`, the Activity entry in data set [1] is on record as “Non-toxic”.

For the origin of these results see ChEMBL document CHEMBL1154189 (J Med Chem, 2009).
